In experiment [1] the target is Estrogen receptor (Bos taurus) (UniProt Q9XSB5+P49884). In words: Relative binding affinity for calf uterine estrogen receptor is the ratio of molar concentrations of 17-beta-estradiol and compound required to decrease amount of bound [3H]-E2 by 50% X 100. The format is protein assay. An outline of the steps:
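Calf uterine cytosol incubated with [3H]estradiol and competitor at 4 °C for 16 h. Free ligand removed with dextran-coated charcoal, then centrifuged and a supernatant aliquot counted. Six competitor concentrations chosen to span 50% competition on a semilog plot. Molar concentrations of unlabeled estradiol and test compound giving 50% reduction in binding were read from the plot.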

For experiment [2], the target named is T1, Estrogen receptor (Mus musculus) (UniProt O08537+P19785). In words: Estrogenic activity in mouse uterotrophic assay at 0 ug. In kind it is functional. Further details: unit not given here. An outline of the steps: (§1)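 Uterotrophic test in 20-day-old immature female NMRI mice (14.5 ± 1.2 g), 10 per group. Daily s.c. injections of compound in 0.1 mL olive oil for 3 days. Uteri excised 24 h after final dose, Bouin-fixed, washed, dried and weighed to measure stimulation of uterine growth.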
T1 sequence (O08537 whole entry, looked up): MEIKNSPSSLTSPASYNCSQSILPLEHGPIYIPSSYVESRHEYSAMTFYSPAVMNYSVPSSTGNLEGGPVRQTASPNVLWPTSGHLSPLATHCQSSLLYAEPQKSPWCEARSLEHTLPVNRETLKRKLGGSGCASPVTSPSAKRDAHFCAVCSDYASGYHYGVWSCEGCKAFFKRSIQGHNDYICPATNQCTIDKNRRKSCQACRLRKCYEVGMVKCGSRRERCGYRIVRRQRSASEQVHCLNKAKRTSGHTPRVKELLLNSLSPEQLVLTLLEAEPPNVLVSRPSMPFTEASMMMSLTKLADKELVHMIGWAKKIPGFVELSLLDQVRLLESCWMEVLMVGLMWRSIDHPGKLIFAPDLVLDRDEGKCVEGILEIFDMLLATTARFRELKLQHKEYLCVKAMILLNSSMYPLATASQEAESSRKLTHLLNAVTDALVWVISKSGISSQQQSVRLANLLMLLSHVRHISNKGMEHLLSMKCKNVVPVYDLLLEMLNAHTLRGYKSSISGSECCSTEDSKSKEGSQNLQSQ
T1 sequence (P19785 whole entry, looked up): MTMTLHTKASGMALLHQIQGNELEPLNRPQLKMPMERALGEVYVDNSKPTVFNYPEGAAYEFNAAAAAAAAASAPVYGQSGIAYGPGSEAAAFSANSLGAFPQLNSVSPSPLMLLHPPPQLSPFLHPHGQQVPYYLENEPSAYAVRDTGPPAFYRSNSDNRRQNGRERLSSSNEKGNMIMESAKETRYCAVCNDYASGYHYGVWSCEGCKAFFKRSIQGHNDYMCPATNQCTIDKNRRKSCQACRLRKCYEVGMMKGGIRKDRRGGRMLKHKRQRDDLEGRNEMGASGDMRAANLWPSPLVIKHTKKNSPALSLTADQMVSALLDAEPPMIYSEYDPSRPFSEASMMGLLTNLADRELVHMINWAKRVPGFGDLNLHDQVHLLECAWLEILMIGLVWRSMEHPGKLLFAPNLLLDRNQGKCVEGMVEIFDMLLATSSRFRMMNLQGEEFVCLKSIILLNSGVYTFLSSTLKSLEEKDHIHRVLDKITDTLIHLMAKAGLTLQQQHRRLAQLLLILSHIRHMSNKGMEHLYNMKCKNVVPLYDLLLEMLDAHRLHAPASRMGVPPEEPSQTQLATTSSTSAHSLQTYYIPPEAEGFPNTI

For experiment [3], the target named is T1, Estrogen receptor (Mus musculus). In words: Estrogenic activity in mouse uterotrophic assay at 1000 ug. In kind it is functional. Further details: unit not given here. Summed up:
as §1

Experiment [4] has the same target. The experiment is described as follows: Anti-estrogenic activity in mouse uterotrophic assay at 0 ug. In kind it is functional. Further details: unit not given here. Summed up: (§2)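 Immature female NMRI mice, 20 days old (14.5 ± 1.2 g), randomized into groups of 10. Test compound in olive oil (0.1 mL) given subcutaneously daily for 3 days alongside estrone stimulation. Uteri removed 24 h after last injection, fixed in Bouin's solution, washed, dried and weighed. Readout is inhibition of estrone-stimulated uterine growth.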

For experiment [5] the target is unchanged. In words: Estrogenic activity in mouse uterotrophic assay at 100 ug. The format is functional. On the set-up: unit not given here. Summed up:
as §1

Experiment [6] shares this target. The experiment is described as follows: Anti-estrogenic activity in mouse uterotrophic assay at 10 ug. In kind it is functional. On the set-up: unit not given here. Summed up: as §2
Experiment [7] shares this target. The experiment is described as follows: Estrogenic activity in mouse uterotrophic assay at 1 ug. The format is functional. An outline of the steps:
as §1

Experiment [8] has the same target. In words: Estrogenic activity in mouse uterotrophic assay at 10 ug. In kind it is functional. On the set-up: unit not given here. An outline of the steps:
as §1

The target is the same in experiment [9]. In words: (§3) Anti-estrogenic activity in mouse uterotrophic assay at 1 ug. The format is functional. An outline of the steps: as §2
Experiment [10] has the same target. In words: Anti-estrogenic activity in mouse uterotrophic assay at 100 ug. The format is functional. Further details: unit not given here. Summed up: as §2
The target is the same in experiment [11]. In words: Estrogenic activity in mouse uterotrophic assay at 0.1 ug. The format is functional. Summed up: as §1
Experiment [12] has the same target. Described as §3. The format is functional. On the set-up: unit not given here. Summed up: as §2
For experiment [13] the target is unchanged. In words: Estrogenic activity in mouse uterotrophic assay at 50 ug. In kind it is functional. An outline of the steps: as §1
Experiment [14] shares this target. The experiment is described as follows: Anti-estrogenic activity as inhibition of estrone-stimulated uterine growth in mice at 1 mg/kg. Further details: dose 1 mg/kg. In kind it is functional, organism-based. Summed up:
as §2

The target is the same in experiment [15]. The experiment is described as follows: Anti-estrogenic activity as inhibition of estrone-stimulated uterine growth in mice at 10 mg/kg. The format is functional, organism-based. Further details: dose 10 mg/kg. An outline of the steps: as §2
Experiment [16] shares this target. In words: Estrogenic activity in mouse uterotrophic assay at 5 ug. In kind it is functional. Summed up: as §1
For experiment [17] the target is unchanged. In words: Anti-estrogenic activity as inhibition of estrone-stimulated uterine growth in mice at 100 mg/kg. In kind it is functional, organism-based. On the set-up: dose 100 mg/kg. Summed up: as §2
Experiment [18] has the same target. The experiment is described as follows: Estrogenic activity in mouse uterotrophic assay at 0.5 ug. In kind it is functional. An outline of the steps:
as §1

SMILES strings stand for the structures.

As for `CCOCc1cc(C(CC)C(CC)c2ccc(O)c(COCC)c2)ccc1O` (configuration not stated), the RBA in experiment [1] turned out to be 0.18.

As to `CCC(c1ccc([N+](=O)[O-])c(O)c1)C(CC)c1ccc([N+](=O)[O-])c(O)c1` (configuration not stated), the RBA in experiment [1] stood at 0.02.

Regarding `CCC(c1ccc(O)c(CN(C)C)c1)C(CC)c1ccc(O)c(CN(C)C)c1` (configuration not stated), the RBA in [1] is 0.04.

As for `CCC(c1ccc(O)c(C)c1)C(CC)c1ccc(O)c(C)c1` (configuration not stated), the RBA in experiment [1] was found to be 8.1.

For the molecule `CCC(c1ccc(O)cc1C)C(CC)c1ccc(O)cc1C` (configuration not stated), in [1], the RBA amounted to 8.5.

`CCC(c1cc(O)ccc1F)C(CC)c1cc(O)ccc1F` (configuration not stated): the Activity was found to be 13.1 in experiment [2]; 34.6 in experiment [3]; 13.7 in experiment [4]; 39 in [5]; 38.9 in experiment [6]; 15.5 in experiment [7]. The Activity amounted to 23.2 in experiment [8], 37.8 in experiment [9] and 41.2 in [10]. Besides, the RBA in experiment [1] is 7.

As to `CCC(c1cc(O)ccc1Cl)C(CC)c1cc(O)ccc1Cl` (configuration not stated), the Activity in experiment [11] turned out to be 16.7; in experiment [2], 13.7; in experiment [3], 38.5; in experiment [4], 13.7; in experiment [5] it was 41.6; in [12] it was 40.6. The Activity in experiment [6] turned out to be 41; in experiment [7], 25.1; in [8], 47.8; in experiment [10] it was 41.5. Moreover, the RBA in experiment [1] turned out to be 4.2.

In the case of `CCC(c1ccc(O)cc1F)C(CC)c1ccc(O)cc1F` (configuration not stated), the RBA in experiment [1] was found to be 6.5.

With `CCC(c1cc(O)ccc1C)C(CC)c1cc(O)ccc1C` (configuration not stated), the Activity in experiment [2] is 13.7; in [3] it was 50.5; in experiment [4], 13.7; in [13], 41.9; in experiment [5], 52.1; in experiment [12] it was 27.2. The Activity in experiment [6] turned out to be 25.4; in [16], 19.8; in [8], 37.5; in [18] it was 13.3; in experiment [10] it was 31. The values for the inhibition in [14], in experiment [15] and in experiment [17] were 39%, 47% and 22%, respectively. Moreover, in experiment [1], the RBA stood at 15.

For the molecule `CCC(c1ccc(Br)c(O)c1)C(CC)c1ccc(Br)c(O)c1` (configuration not stated), the RBA in [1] is 0.03.

`CCC(c1ccc(O)cc1Cl)C(CC)c1ccc(O)cc1Cl` (configuration not stated): the RBA in experiment [1] worked out at 2.2.

For `CCC(c1ccc(Cl)c(O)c1)C(CC)c1ccc(Cl)c(O)c1` (configuration not stated), the RBA in [1] amounted to 0.07.

On to `CCC(c1ccc(O)c([N+](=O)[O-])c1)C(CC)c1ccc(O)c([N+](=O)[O-])c1` (configuration not stated), for which the RBA in experiment [1] worked out at 0.14.

Regarding `CCOCc1ccc(C(CC)C(CC)c2ccc(COCC)c(O)c2)cc1O` (configuration not stated), the RBA in experiment [1] is below 0.01.

As to `CCC(c1ccc(O)c(CO)c1)C(CC)c1ccc(O)c(CO)c1` (configuration not stated), in [1], the RBA was 0.71.

In the case of `CCC(c1ccc(O)c(F)c1)C(CC)c1ccc(O)c(F)c1` (configuration not stated), the RBA in experiment [1] was 16.

With `CCC(c1ccc(I)c(O)c1)C(CC)c1ccc(I)c(O)c1` (configuration not stated), in experiment [1], the RBA is below 0.01.

`CCC(c1ccc(O)c(N)c1)C(CC)c1ccc(O)c(N)c1` (configuration not stated): in experiment [1], the RBA is 5.6.

For the molecule `CCC(c1ccc(N)c(O)c1)C(CC)c1ccc(N)c(O)c1` (configuration not stated), the Activity turned out to be 13.9 in experiment [2]; 36.6 in [3]; 14.8 in experiment [4]; 19.5 in experiment [5]; 33 in [12]; 41.7 in experiment [6]. Further, the figures for the Activity in [8] and in experiment [10] were 19.9 and 42.3, respectively. The molecule further came in with an inhibition in experiment [14] of 29%. In addition, in [1], the RBA was 0.52.

For the molecule `CCC(c1ccc(O)cc1O)C(CC)c1ccc(O)cc1O` (configuration not stated), the RBA in experiment [1] worked out at 32.

The inhibition is the change of the read-out against control, counted positive when it falls.
